Assay outcomes deposited in PubChem BioAssay by The Scripps Research Institute Molecular Screening Center.
MC4R barr agon – agonists of human melanocortin 4 receptor (MC4R) beta-arrestin. activation, % at 8.9 µM. hit rate 0.98% among 360,000. U2OS MC4R beta-arrestin complementation, luminescence; percent of melanotan II response, DMSO zero;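 active = activation above a per-plate cutoff, the mean activation of sample wells on that plate plus 3 SD, cut at about 8% in these data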
Target sequence (P32245 whole entry, looked up): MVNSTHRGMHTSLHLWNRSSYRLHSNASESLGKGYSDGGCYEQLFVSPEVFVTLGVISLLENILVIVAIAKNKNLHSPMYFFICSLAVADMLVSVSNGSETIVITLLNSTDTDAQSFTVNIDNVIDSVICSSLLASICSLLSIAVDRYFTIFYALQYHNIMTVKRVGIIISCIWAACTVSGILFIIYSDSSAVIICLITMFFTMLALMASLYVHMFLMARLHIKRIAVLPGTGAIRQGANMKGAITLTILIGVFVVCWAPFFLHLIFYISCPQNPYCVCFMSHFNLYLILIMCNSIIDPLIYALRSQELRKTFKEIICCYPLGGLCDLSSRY
MC4R antagonist – human MC4R antagonism in cAMP assay; MC4R-expressing cells, MTII-stimulated cAMP, LANCE TR-FRET; inhibition, % at 6.5 µM; hit rate 0.48% among 360,000; AID 540295;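 active = inhibition above its plate's cutoff, the mean of tested wells on that plate plus 3 SD, cut at about 29% in these data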;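 also: 0% = Melanotan II alone and 100% = Melanotan II plus saturating MCL0020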
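Assay system: U2OS cells stably expressing human melanocortin 4 receptor (MC4R) / Dosing: 6.5 µM / Timing: compound 30 min, challenge 1 h, detection 1 h / Measured by: Eu-cAMP/anti-cAMP TR-FRET, emission 671 nm / Replicates: singlicate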
bovine MsrA act – activators of bovine methionine sulfoxide reductase A. purified bovine MsrA, absorbance read-out. activation, % at 10.6 µM. hit rate 0.3% among 360,000. AID 602163; in the data active = activation above about 7.5%;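 also: 0% = vehicle and 100% = reference activator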
MsrA inh – inhibits bovine methionine sulfoxide reductase A. purified bovine MsrA, absorbance read-out. inhibition, % at 15.5 µM. hit rate 0.75% among 360,000. AID 651718; in the data active = inhibition above about 4.5%;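 also: 0% = vehicle wells with enzyme and 100% = reference inhibitor wells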
cAMP nonselect – U2OS forskolin cAMP inhibition counter-screen. inhibition, % at 6.5 µM. hit rate 26% among 1,600. parental U2OS, LANCE TR-FRET. shares compounds with MC4R antagonist;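 active = mean inhibition over triplicates above the low-control well mean plus 3 SD, set per campaign, cut at about 13% in these data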;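 also: signal is single emission at 671 nm which falls as cellular cAMP rises; 0% = forskolin-stimulated wells and 100% = buffer without forskolin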
MC4R antag conf – human MC4R cAMP antagonism confirmation; inhibition, % at 6.5 µM; shares compounds with MC4R antagonist; hit rate 27% among 1,600; AID 602195; MC4R-expressing cells, MTII-stimulated cAMP, TR-FRET; in the data active = inhibition above about 29%;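 also: 0% = agonist stimulated wells alone and 100% = agonist stimulated wells plus saturating reference antagonist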
Numbers without * were called inactive; . = not tested or not shown. An excerpt weighted towards active compounds, which were near 2.3% of everything screened.

SMILES | MC4R barr agon | MC4R antagonist | bovine MsrA act | MsrA inh | cAMP nonselect | MC4R antag conf
COC(=O)c1ccc(COC(=O)c2ccc(S(=O)(=O)N3CCC(C)CC3)cc2)o1 | -0.5 | 1.2 | -8.5 | -1.3 | . | .
C[C@H](NC(=O)c1[nH]cnc1C(=O)Nc1ccc(CNC(=O)OC(C)(C)C)cc1)C(=O)OCc1ccccc1 | 6.2 | 29.0* | -3.3 | -1.6 | -33.4 | -43.2
CCOc1ccccc1NC(=O)c1cc(C(=O)c2cc(OC)ccc2O)coc1=N | -2.5 | 32.7* | -2.3 | 2.6 | 3.7 | 5.0
CCCCn1c(-c2ccc(Cl)c(Cl)c2)nc2cc3[nH]c(=O)c(C(C)C)nc3cc21 | 0.8 | -2.0 | -4.3 | 3.4 | . | .
COc1ccccc1-n1cc([C@@H]2C[C@H]3CN(c4ccccc4)C(=O)[C@]34CCCN24)cn1 | -1.7 | 35.4* | -3.8 | 1.0 | 0.0 | -7.7
CCN(CC)CCNC(=O)CCn1nc(-c2ccc(Cl)cc2)ccc1=O | 0.5 | 11.1 | -1.2 | 0.8 | . | .
COc1ccc(N(C)S(=O)(=O)c2cccc(C(=O)OCC(=O)NCc3ccccc3OC)c2)cc1 | -1.1 | 30.1* | -0.9 | 1.7 | 3.1 | 5.2
CCCCc1c(C)c(C#N)c2nc3ccccc3n2c1Nc1c(C)n(C)n(-c2ccccc2)c1=O | -1.4 | 12.0 | 0.0 | -0.5 | . | .
O=C(/C(=C/O)N=Nc1ccccc1)c1ccc(Cl)cc1 | 2.0 | 33.6* | -0.7 | 3.0 | 5.7 | 9.2
Cc1[nH]n(-c2ccccc2)c(=O)c1C=NC1CCCCCC1 | -0.4 | 33.5* | -2.9 | 0.8 | 7.4 | 8.0
O=C(O)COc1ccc2nsnc2c1Cl | -2.1 | 69.9* | -3.6 | 1.1 | 45.6* | 81.5*
Cc1ccc(OC(=O)c2sc(Cl)nc2C)cc1C | -0.4 | 36.0* | 1.4 | -0.3 | 15.6* | 37.2*
CCOc1ccc(NC(=O)CSc2ccccc2N)cc1 | 2.8 | 31.8* | -0.9 | -1.0 | -5.0 | -12.2
Cc1cccc(C)c1NC(=O)COc1ccccc1C(=O)Nc1ccc(Br)cn1 | 3.4 | 33.0* | -4.2 | -0.8 | 50.4* | 90.8*
COCCNC(=S)N/N=C/c1ccc2c(c1)OCCO2 | -0.2 | 16.6 | -2.5 | 3.6 | . | .
COc1ccc(OCC(=O)Nc2ccc(NC(=O)c3ccco3)cc2)cc1 | -1.7 | -0.7 | -3.8 | -0.5 | . | .
Nc1ccc(S(=O)(=O)Nc2nccc(/C=C/c3ccc([N+](=O)[O-])cc3)n2)cc1 | 1.6 | 12.8 | -1.2 | 0.8 | . | .
Cc1ccc(NC(=O)c2cc(N3C(=O)C=CC3=O)ccc2Cl)cc1C | -1.6 | 56.9* | -2.4 | -0.8 | 8.2 | 11.5
COc1ccc(-n2nc(C(N)=O)nc2-c2ccccc2)cc1 | -0.6 | 3.9 | -1.2 | -0.3 | . | .
COc1ccc(C(=O)N2CCN(Cc3ccc4c(c3)OCO4)CC2)cc1[N+](=O)[O-] | 0.6 | 10.1 | -1.5 | 0.5 | . | .
Cc1nc(Nc2ccc(Cl)cc2)c(C#N)c(=O)[nH]1 | 0.8 | -11.3 | -8.6 | 0.7 | . | .
O=C(Nc1cc(C(F)(F)F)ccc1N1CCOCC1)c1ccccc1 | 2.1 | 6.3 | -0.8 | -0.1 | . | .
COc1ccc(C=CC(=O)c2ccc3cc(OC)c(OC)cc3c2)cc1OC | -1.2 | 17.6 | -5.3 | 2.0 | . | .
CCOC(=O)c1cnc2ccccc2c1Nc1cccc(C(=O)O)c1 | 0.2 | 38.8* | -1.7 | 2.3 | 13.4* | 19.5
CC(=O)c1sc(NC(=O)c2cccc(N3C(=O)CCC3=O)c2)nc1-c1ccccc1 | -1.6 | 67.5* | -3.1 | -1.0 | 10.2 | 0.9
SMILES | MC4R barr agon | MC4R antagonist | bovine MsrA act | MsrA inh | cAMP nonselect | MC4R antag conf
COc1ccccc1NCC(=O)NN=C1CCS(=O)(=O)c2ccc(F)cc21 | -2.6 | -0.3 | -6.2 | 0.8 | . | .
O=C(NC(Cc1c[nH]c2ccccc12)C(=O)N/N=C/c1ccc(Cl)cc1)c1cccs1 (stereo not drawn) | 0.5 | 30.1* | -2.6 | 0.6 | 2.2 | 7.1
CCOC(=O)C(C)(C)N(Cc1cccc(C)c1)S(=O)(=O)c1ccc(Cl)c([N+](=O)[O-])c1 | 0.8 | 53.5* | -0.7 | 0.4 | 26.2* | 63.3*
C=C1CC2(CC(c3ccccc3)OC(c3ccccc3)C2)OC1=O (stereo not drawn) | -1.4 | 34.3* | -3.5 | 0.8 | 20.7* | 46.2*
COC(=O)c1sc(N2C(=O)C(O)=C(C(=O)c3ccc(C)o3)C2c2ccc(F)cc2)nc1C (stereo not drawn) | 1.0 | 32.7* | -2.4 | 0.9 | 17.5* | 22.2
COc1ccc(CN(C)S(=O)(=O)c2nnc(NC(=O)c3ccc(C)cc3)s2)cc1OC | -0.9 | 29.8* | -5.2 | -0.3 | 3.7 | 22.9
COc1ccc(-c2cc(=O)oc3cc(OC(=O)C4CCCCC4)ccc23)cc1 | 0.0 | -15.0 | -4.0 | 2.8 | . | .
NC(=O)COC(=O)[C@H](Cc1c[nH]c2ccccc12)NC(=O)c1ccc(F)cc1 | -2.2 | 31.6* | -0.7 | -1.1 | 13.8* | 23.0
N#C/C(=C/c1ccc(N2CCCCC2)o1)C(=O)Nc1ccc2ccccc2c1 | -3.4 | 29.3* | -3.6 | 1.3 | -2.7 | 13.0
CC(c1ccco1)N(C(=O)c1ccccc1NS(=O)(=O)c1ccc(Cl)c([N+](=O)[O-])c1)c1ccccn1 (stereo not drawn) | -1.5 | 39.2* | -2.9 | 0.8 | 6.3 | 15.9
CCCN1C(=O)/C(=C/c2ccc(N3CCOCC3)cc2)NC1=S | -3.6 | -3.7 | -0.2 | 0.1 | . | .
O=C(Nc1ccc(Cl)cn1)C1CCCN(c2ncnc3c2nc2n3CCCCC2)C1 (stereo not drawn) | -0.6 | 30.4* | -0.2 | -0.6 | -1.9 | 7.3
CCN(C(N)=S)c1ccccc1 | 0.3 | -3.2 | -8.8 | 1.0 | . | .
Cc1n[nH]c(=S)c2nn(-c3cccc(Cl)c3)c(C)c12 | . | . | . | 0.8 | . | .
CCOC(=O)c1sc(N2N=C(C)/C(=C\c3ccc(OCC(=O)OC)cc3)C2=O)nc1C | -1.8 | 31.1* | -0.8 | 0.9 | 5.2 | 14.2
CC(C)C[C@H]1CN(CCCC[C@H]2CNC(=O)C(=O)N2CCc2ccccc2)C(=O)C(=O)N1CCc1ccc(O)cc1 | . | . | -1.4 | -0.4 | . | .
CCn1c(=NC(=O)C2COc3ccccc3O2)sc2c(C)ccc(OC)c21 (stereo not drawn) | 0.3 | 2.7 | -8.8 | -0.7 | . | .
Cc1ccc(NC(=O)c2cc(N3C(=O)C=CC3=O)ccc2N2CCOCC2)cc1 | -2.0 | 68.9* | -15.0 | 1.3 | 8.5 | 50.5*
CC(NC(=O)C1CC2CCCC(C1)C2=O)c1ccccc1 (stereo not drawn) | -1.8 | 9.0 | -3.9 | 2.4 | . | .
Cc1ccc(-n2nc3c(=S)[nH]nc(C)c3c2C)cc1 | -2.3 | 146.5* | 1.1 | 1.8 | 89.5* | 147.3*
CCOC(=O)c1cnc2ccc(C)cc2c1Nc1ccc(N2CCOCC2)cc1 | -0.3 | 30.5* | -6.5 | 0.1 | 2.6 | 37.8*
